Laboratory results: PMC7557949 (ACS Omega, 2020)
≈ marks a conversion by molar mass, not a printed value.

How the values were obtained:
[1] = test system: herpes simplex virus type 1 (HSV-1); assay: Plaque assay, antiviral activity against HSV-1; format: cell-based; details: Human alphaherpesvirus 1, Vero
[2] = test system: hepatitis A virus HM 175 (HAV HM 175); assay: Plaque assay, antiviral activity against HAV HM 175; format: cell-based
Outline: (§1)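 Plaque reduction. Nontoxic dilutions of test compound were mixed 1:1 with virus at 1 × 105, 1 × 106 or 1 × 107, for 0.5 h at 37 °C. 10-fold dilutions went onto BGM (CBV4), FRHK4 (HAV HM 175) or Hep-2 (adenovirus 7), with 1 h adsorption at 37 °C. Overlay was 2× DMEM plus 1% agarose. Cells were formalin-fixed and crystal violet-stained, and plaques counted. Triplicate. IC50 is the half-maximal plaque-reduction concentration.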

[3] = test system: ED-43/SG-Feo (VYG) replicon of hepatitis C virus genotype 4a (HCVcc); assay: Antiviral bioassay against ED-43/SG-Feo; format: cell-based; details: nontoxic dose of compound; average of three independent measurements
Outline: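 Huh 7.5 cells carrying the ED-43/SG-Feo (VYG) HCV genotype 4a subgenomic replicon were treated with the nontoxic dose of test compound. Replicon RNA copies were quantified by TaqMan qRT-PCR, and the result was expressed as percent reduction.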

[4] = test system: adenovirus type 7 (HAdV7); assay: Plaque assay, antiviral activity against adenovirus type 7; format: cell-based; details: nontoxic dose of compound; average of three independent measurements
Outline: as §1

[5] = Cytotoxicity test on Vero cell line; format: cell-based; details: African green monkey, uninfected Vero cells
Outline: (§2)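 Test compound was dissolved at 50 mg/mL in DMSO and decontaminated with 100× antimycotic–antibiotic mix. Cells were seeded at 2 × 10^5 cells/mL and grown 24 h at 37 °C, 5% CO2, to monolayers. Bi-fold dilutions in DMEM were applied for 72 h. Read by daily microscopy for morphology and by trypan blue (0.4%) viable counts. CC50 taken as the concentration giving 50% of untreated-cell OD492.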

[6] = Cytotoxicity test on BGM cell line; format: cell-based; details: African green monkey, uninfected BGM cells
Outline: as §2

[7] = Cytotoxicity test on FRHK-4 cell line; format: cell-based; details: rhesus monkey, uninfected FRHK-4 cells
Outline: as §2

[8] = molecular target: Hsp90α (Homo sapiens, UniProt P07900); assay: Hsp90α; format: biochemical; details: for inhibition at 0.1 µg/mL: read-out: percentage inhibition of Hsp90α at 0.1 (μg/mL); for inhibition at 1 µg/mL: read-out: percentage inhibition of Hsp90α at 1 (μg/mL); for inhibition at 10 µg/mL: read-out: percentage inhibition of Hsp90α at 10 (μg/mL); for inhibition at 100 µg/mL: read-out: percentage inhibition of Hsp90α at 100 (μg/mL)
Hsp90α, sequence (P07900 535-732 limits assumed): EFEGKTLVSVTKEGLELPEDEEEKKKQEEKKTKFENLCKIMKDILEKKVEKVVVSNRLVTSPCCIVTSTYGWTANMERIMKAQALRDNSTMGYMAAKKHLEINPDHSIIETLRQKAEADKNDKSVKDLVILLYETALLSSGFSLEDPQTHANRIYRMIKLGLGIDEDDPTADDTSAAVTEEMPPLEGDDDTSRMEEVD
Outline: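 AlphaScreen kit assay for Hsp90α C-terminal binding to PPID. Hsp90α was diluted to 1.5 ng/μL in assay buffer and premixed with test compound. The reaction was started with PPID diluted to 10 ng/μL and run 30 min at room temperature. Glutathione acceptor beads were added for 30 min, then streptavidin donor beads for 1 h, and Alpha counts read. Triplicate; percent inhibition calculated against control.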

[9] = test system: E. coli (ATCC:3008); assay: Agar well diffusion, inhibition zone; format: cell-based, Escherichia coli; details: 15 mg/mL, 100 μL per well; mm ± SD
Outline: (§3)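 Agar well diffusion. Saline inoculum adjusted to McFarland 0.5 ([…]), i.e. OD 0.13 at 625 nm, and swabbed over dried agar. After 15 min drying, 6 mm wells received 100 μL of test compound at 15 mg/mL. Plates incubated at 37 °C; bacterial zones read in mm after 24 h incubation […]. Triplicate, reported as mm ± SD. Gentamicin and ampicillin served as reference drugs.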

[10] = test system: K. pneumonia (ATCC:4415); assay: Agar well diffusion, inhibition zone; format: cell-based, Klebsiella pneumonia; details: 15 mg/mL, 100 μL per well; mm ± SD
Outline: as §3

[11] = test system: P. aeruginosa (ATCC:27853); assay: Agar well diffusion, inhibition zone; format: cell-based, Pseudomonas aeruginosa; details: 15 mg/mL, 100 μL per well; mm ± SD
Outline: as §3

[12] = test system: S. aureus (ATCC:6538); assay: Agar well diffusion, inhibition zone; format: cell-based, Staphylococcus aureus; details: for zone of inhibition at 15000 µg/mL: Staphylococcus aureus, 24 h, read-out: diameter of the IZ, S. aureus (ATCC:6538)
Outline: as §3

[13] = test system: S. mutans (ATCC:25175); assay: Agar well diffusion, inhibition zone; format: cell-based; details: for zone of inhibition at 15000 µg/mL: Streptococcus mutans, 24 h, read-out: diameter of the IZ, S. mutans (ATCC:25175)
Outline: as §3

[14] = test system: C. albicans (ATCC:10231); assay: Agar well diffusion, inhibition zone; format: cell-based, Candida albicans; details: 15 mg/mL, 100 μL per well; mm ± SD
Outline: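 Fungal plates were poured and agar dried 15 min. 6 mm wells were cut with a sterile borer and filled with 100 μL test compound solution at 15 mg/mL. Inhibition zone diameter (mm) was read after 48 h incubation. Triplicate, reported as mm ± SD.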

[15] = test system: C. albicans (ATCC:10231); assay: MIC, twofold serial dilution in agar; format: cell-based, Candida albicans
Outline: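 Test compound and reference drugs (ampicillin, gentamicin, nystatin) were made as 1000 μg/mL DMSO stocks, then diluted twofold to 500, 250, 125, 62.5 and 31.25 μg/mL. Dilutions were mixed into sterile nutrient agar, and a defined microbial inoculum was applied to the agar surface. Plates incubated at 37 °C in a humid chamber.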

[16] = test system: E. coli (ATCC:3008); assay: MIC, twofold serial dilution in agar; format: cell-based; details: Escherichia coli, read-out: MIC, E. coli (ATCC:3008)
[17] = test system: K. pneumonia (ATCC:4415); assay: MIC, twofold serial dilution in agar; format: cell-based; details: Klebsiella pneumoniae, read-out: MIC, K. pneumonia (ATCC:4415)
[18] = test system: P. aeruginosa (ATCC:27853); assay: MIC, twofold serial dilution in agar; format: cell-based; details: Pseudomonas aeruginosa, read-out: MIC, P. aeruginosa (ATCC:27853)
[19] = molecular target: T1, dihydrofolate reductase (DHFR) (Homo sapiens, UniProt P00374); assay: DHFR inhibitor screening assay; format: biochemical; details: for IC50: IC50 on the DHFR, average of three measurements; for inhibition at 0.01 µg/mL: read-out: percent inhibition of DHFR at 0.01 (μg/mL); for inhibition at 0.1 µg/mL: read-out: percent inhibition of DHFR at 0.1 (μg/mL); for inhibition at 1 µg/mL: read-out: percent inhibition of DHFR at 1 (μg/mL); for inhibition at 10 µg/mL: read-out: percent inhibition of DHFR at 10 (μg/mL)
T1 sequence (P00374 1-187): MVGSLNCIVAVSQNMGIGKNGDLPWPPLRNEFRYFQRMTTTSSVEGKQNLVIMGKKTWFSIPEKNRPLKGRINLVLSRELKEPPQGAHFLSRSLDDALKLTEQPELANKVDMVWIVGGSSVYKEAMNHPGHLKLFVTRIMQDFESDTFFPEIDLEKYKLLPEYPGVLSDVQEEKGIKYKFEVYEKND

[20] = test system: S. aureus (ATCC:6538); assay: MIC, twofold serial dilution in agar; format: cell-based; details: Staphylococcus aureus, read-out: MIC, S. aureus (ATCC:6538)
[21] = test system: S. mutans (ATCC:25175); assay: MIC, twofold serial dilution in agar; format: cell-based; details: Streptococcus mutans, read-out: MIC, S. mutans (ATCC:25175)
[22] = 15 mg/mL, 100 μL per well, mm ± SD

Compound: CCOC(=O)c1cc(C#N)c(=O)n(NS(=O)(=O)c2ccccc2)c1N [15c, Ethyl 2-Amino-5-cyano-6-oxo-1-(phenylsulfonamido)-1,6-dihydropyridine-3-carboxylate]
- IC50 [1]: 90 µg/mL (≈ 248 µM)
- IC50 ([2]; Hepatovirus A, FRhK-4): 88 µg/mL (≈ 243 µM)
- mean % of reduction, HCVcc genotype 4 [3]: 20.0 ± 0.15%
- mean % of reduction, adenovirus type 7 [4]: 36.7 ± 0.30%
- CC50 at 72 h [5]: 250 µg/mL (≈ 690 µM)
- CC50 at 72 h [6]: 260 µg/mL (≈ 718 µM)
- CC50 at 72 h [7]: 260 µg/mL (≈ 718 µM)
- inhibition at 0.1 µg/mL [8]: 8.42%
- inhibition at 1 µg/mL [8]: 26.1%
- inhibition at 10 µg/mL [8]: 48.7%
- inhibition at 100 µg/mL [8]: 72.7%
- diameter of the IZ, E. coli (ATCC:3008) [9]: no activity
- diameter of the IZ, K. pneumonia (ATCC:4415) [10]: no activity
- diameter of the IZ, P. aeruginosa (ATCC:27853) [11]: no activity
- diameter of the IZ, S. aureus (ATCC:6538) [12, 22]: no activity
- diameter of the IZ, S. mutans (ATCC:25175) [13, 22]: no activity
- diameter of the IZ, C. albicans (ATCC:10231) [14]: no activity

Compound: C[C@@H]1[C@H](O)[C@@H](C)/C=C/C=C/CC/C=C/C=C/C=C/C=C/C(O[C@H]2O[C@H](C)[C@@H](O)[C@H](N)[C@@H]2O)CC2O[C@](O)(CC(O)C(O)CCC(O)CC(O)CC(O)CC(=O)O[C@H]1C)CC(O)C2C(=O)O (stereo partly shown) [nystatin, reference compound]
- diameter of the IZ, C. albicans (ATCC:10231) [14]: 28.0 ± 0.2 mm
- MIC, C. albicans (ATCC:10231) [15]: 31.25 µg/mL (≈ 33.7 µM)

Compound: CNC(C)C1CCC(N)C(OC2C(N)CC(N)C(OC3OCC(C)(O)C(NC)C3O)C2O)O1 (stereo not shown) [gentamicin]
- diameter of the IZ, E. coli (ATCC:3008) [9]: 25.0 ± 0.1 mm
- diameter of the IZ, P. aeruginosa (ATCC:27853) [11]: 35.0 ± 0.1 mm
- MIC [16]: 31.2 µg/mL (≈ 65.4 µM)
- MIC [17]: 62.5 µg/mL (≈ 131 µM)
- MIC [18]: 125 µg/mL (≈ 262 µM)

Compound: CCOC(=O)c1cc(C#N)c(=O)n(NS(=O)(=O)c2ccc(C)cc2)c1N [15d, Ethyl 2-Amino-5-cyano-1-(4-methylphenylsulfonamido)-6-oxo-1,6-dihydropyridine-3-carboxylate]
- IC50 [1]: 90 µg/mL (≈ 239 µM)
- mean % of reduction, HAV HM 175 ([2]; nontoxic dose of compound, average of three independent measurements): 36.7 ± 0.25%
- mean % of reduction, HCVcc genotype 4 [3]: 20.0 ± 0.20%
- mean % of reduction, adenovirus type 7 [4]: 30.0 ± 0.10%
- CC50 at 72 h [5]: 220 µg/mL (≈ 584 µM)
- CC50 at 72 h [6]: 240 µg/mL (≈ 638 µM)
- inhibition at 0.1 µg/mL [8]: 10.5%
- inhibition at 1 µg/mL [8]: 25.9%
- inhibition at 10 µg/mL [8]: 57.4%
- inhibition at 100 µg/mL [8]: 89.9%
- diameter of the IZ, E. coli (ATCC:3008) [9]: 19.6 ± 1.5 mm
- zone of inhibition at 15000 µg/mL [12]: 11.3 ± 1.1 mm
- zone of inhibition at 15000 µg/mL [13]: 9 ± 1 mm
- MIC [16]: 1000 µg/mL (≈ 2660 µM)
- IC50 [19]: 12.4 µM
- inhibition at 0.01 µg/mL [19]: 11.1%
- inhibition at 0.1 µg/mL [19]: 20.7%
- inhibition at 1 µg/mL [19]: 39.9%
- inhibition at 10 µg/mL [19]: 56.1%

Compound: Nc1ccc(S(=O)(=O)Nc2ncccn2)cc1 [sulfadiazine, reference compound]
- diameter of the IZ, E. coli (ATCC:3008) [9]: 19.8 ± 0.4 mm
- diameter of the IZ, P. aeruginosa (ATCC:27853) [11]: 24.0 ± 1.4 mm
- zone of inhibition at 15000 µg/mL [12]: 31.3 ± 2.1 mm
- zone of inhibition at 15000 µg/mL [13]: 16.3 ± 1.1 mm
- diameter of the IZ, C. albicans (ATCC:10231) [14]: no activity
- MIC [16]: 250 µg/mL (≈ 999 µM)
- MIC [17]: 250 µg/mL (≈ 999 µM)
- MIC [18]: 250 µg/mL (≈ 999 µM)
- MIC [20]: 500 µg/mL (≈ 2000 µM)
- MIC [21]: 125 µg/mL (≈ 499 µM)
- IC50 [19]: 0.803 µM
- inhibition at 0.01 µg/mL [19]: 28.7%
- inhibition at 0.1 µg/mL [19]: 46.8%
- inhibition at 1 µg/mL [19]: 60.2%
- inhibition at 10 µg/mL [19]: 76.7%
